# According to ChEMBL document CHEMBL4825713, “Promising Non-cytotoxic Monosubstituted Chalcones to Target Monoamine Oxidase-B” (ACS Med Chem Lett, 2021):
# What was measured:
# [1] = molecular target: T1, Amine oxidase [flavin-containing] B (Homo sapiens, UniProt P27338); experiment: Competitive inhibition of recombinant human MAO-B expressed in baculovirus infected BTI cells using varying concentration of kynuramine as substrate at 5 to 40 nM by Lineweaver-burk plot analysis; settings: dose 5-40 nM
# T1 sequence (P27338 whole entry): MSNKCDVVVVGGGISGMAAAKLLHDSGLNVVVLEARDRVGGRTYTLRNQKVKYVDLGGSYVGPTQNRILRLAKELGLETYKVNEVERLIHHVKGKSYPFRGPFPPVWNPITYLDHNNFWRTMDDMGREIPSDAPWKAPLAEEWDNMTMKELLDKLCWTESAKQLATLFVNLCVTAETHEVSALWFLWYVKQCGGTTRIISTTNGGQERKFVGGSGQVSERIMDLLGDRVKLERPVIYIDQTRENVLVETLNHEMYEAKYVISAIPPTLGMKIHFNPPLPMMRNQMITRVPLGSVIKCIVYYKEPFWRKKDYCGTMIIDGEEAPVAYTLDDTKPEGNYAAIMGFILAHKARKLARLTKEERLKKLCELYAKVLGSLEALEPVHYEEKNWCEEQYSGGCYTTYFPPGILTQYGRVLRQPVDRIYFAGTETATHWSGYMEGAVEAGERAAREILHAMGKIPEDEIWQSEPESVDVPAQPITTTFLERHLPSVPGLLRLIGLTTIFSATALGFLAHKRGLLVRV
# In short: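 Initial velocities of human recombinant MAO-B measured at varied kynuramine concentrations, without inhibitor and with inhibitor at 5–40 nM. Data plotted as Lineweaver–Burk double reciprocals (1/v0 vs 1/[S]). Inhibition mode assigned from which intercept changes, x-intercept (−1/Km) versus y-intercept (1/Vmax). Mean ± SD of three independent experiments.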
# [2] = molecular target: T1, Amine oxidase [flavin-containing] B; experiment: Reversible inhibition of recombinant human MAO-B using kynuramine as substrate at 4 times Ki incubated for 20 mins
inhibition (INH) [1],inhibition (INH) [2],Structure (SMILES)
Active,Active,O=C(/C=C/c1ccccc1)c1cccc(C(F)(F)F)c1
–,Active,O=C(/C=C/c1ccccc1[N+](=O)[O-])c1ccccc1
–,Active,O=C(/C=C/c1ccccc1)c1ccc(C(F)(F)F)cc1
